Data as given in ChEMBL document CHEMBL4350960, “Structural Basis for E. coli Penicillin Binding Protein (PBP) 2 Inhibition, a Platform for Drug Design” (J Med Chem, 2019).
Converted amounts (≈) assume the structure as drawn. The source made the active and inactive calls. The rule behind the calls is not given here.

Key:
Escherichia coli [1] = experiment: Antibacterial activity against Escherichia coli clinical isolates measured after 16 to 20 hrs by broth microdilution method; format: functional
Summary of the method: (§1)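 Broth microdilution MICs following CLSI M7-A7, run against genotyped carbapenem-resistant E. coli and P. aeruginosa strains.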

Pseudomonas aeruginosa [2] = experiment: Antibacterial activity against Pseudomonas aeruginosa clinical isolates measured after 16 to 20 hrs by broth microdilution method; format: functional; summary of the method: as §1
[3] = target: T1, Penicillin-binding protein 1A (Escherichia coli K-12) (UniProt P02918); experiment: Inhibition of Escherichia coli PBP1a
T1 sequence (whole entry): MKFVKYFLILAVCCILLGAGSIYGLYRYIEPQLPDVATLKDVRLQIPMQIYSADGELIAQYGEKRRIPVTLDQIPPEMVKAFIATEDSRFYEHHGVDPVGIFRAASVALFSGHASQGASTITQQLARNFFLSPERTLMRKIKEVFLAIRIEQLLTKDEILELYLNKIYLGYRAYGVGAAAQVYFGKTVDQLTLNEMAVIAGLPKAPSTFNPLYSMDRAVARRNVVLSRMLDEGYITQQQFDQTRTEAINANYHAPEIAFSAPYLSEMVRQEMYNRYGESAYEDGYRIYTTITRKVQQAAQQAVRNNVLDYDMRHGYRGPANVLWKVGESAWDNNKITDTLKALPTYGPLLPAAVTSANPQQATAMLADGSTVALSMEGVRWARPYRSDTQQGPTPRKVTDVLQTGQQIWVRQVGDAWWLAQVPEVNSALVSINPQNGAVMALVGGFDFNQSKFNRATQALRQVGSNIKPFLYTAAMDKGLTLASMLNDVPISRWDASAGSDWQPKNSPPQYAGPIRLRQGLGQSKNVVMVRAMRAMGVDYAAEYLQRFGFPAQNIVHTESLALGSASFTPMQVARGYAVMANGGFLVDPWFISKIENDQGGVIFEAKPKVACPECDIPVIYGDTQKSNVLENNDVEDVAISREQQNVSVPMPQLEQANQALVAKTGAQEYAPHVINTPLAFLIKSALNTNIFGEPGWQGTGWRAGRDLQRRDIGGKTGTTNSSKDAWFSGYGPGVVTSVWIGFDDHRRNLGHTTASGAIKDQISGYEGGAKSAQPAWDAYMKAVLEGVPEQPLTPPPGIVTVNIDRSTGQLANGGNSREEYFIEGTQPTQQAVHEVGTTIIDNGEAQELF

[4] = target: T2, Peptidoglycan D,D-transpeptidase MrdA (Escherichia coli K-12, UniProt P0AD65); experiment: Inhibition of bocillin-FL binding to Escherichia coli K12 NusA-fused/His6-tagged PBP2 (57 to 615 residues) expressed in Escherichia coli BL21(DE3) preincubated for 30 mins followed by bocillin-FL addition by RT-fluorescence anisotropy method
T2 sequence (P0AD65 whole entry): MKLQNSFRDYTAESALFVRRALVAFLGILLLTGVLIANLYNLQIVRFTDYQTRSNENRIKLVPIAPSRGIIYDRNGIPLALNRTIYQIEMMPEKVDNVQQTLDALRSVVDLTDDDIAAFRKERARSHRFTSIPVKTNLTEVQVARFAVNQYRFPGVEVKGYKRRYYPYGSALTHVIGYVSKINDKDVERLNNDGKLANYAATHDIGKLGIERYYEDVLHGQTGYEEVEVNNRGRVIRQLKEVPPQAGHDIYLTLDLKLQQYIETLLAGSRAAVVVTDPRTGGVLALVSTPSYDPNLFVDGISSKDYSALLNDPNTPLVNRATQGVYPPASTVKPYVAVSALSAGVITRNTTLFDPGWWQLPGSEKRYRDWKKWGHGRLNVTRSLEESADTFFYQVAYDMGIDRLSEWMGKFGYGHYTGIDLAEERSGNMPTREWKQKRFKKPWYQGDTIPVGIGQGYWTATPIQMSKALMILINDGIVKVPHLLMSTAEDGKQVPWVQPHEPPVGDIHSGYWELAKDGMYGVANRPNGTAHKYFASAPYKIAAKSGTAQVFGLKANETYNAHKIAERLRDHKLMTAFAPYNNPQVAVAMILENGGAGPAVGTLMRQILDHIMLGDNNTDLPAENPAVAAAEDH

Escherichia coli [5] = experiment: Antibacterial activity against Escherichia coli UFR39 measured after 16 to 20 hrs by broth microdilution method; format: functional; summary of the method: as §1
Escherichia coli [6] = experiment: Inhibition of Escherichia coli PBP3
Pseudomonas aeruginosa [7] = experiment: Antibacterial activity against Pseudomonas aeruginosa UFR49 measured after 16 to 20 hrs by broth microdilution method; format: functional
[8] = target: T3, Penicillin-binding protein 1B (Escherichia coli K-12) (UniProt P02919); experiment: Inhibition of Escherichia coli PBP1b
T3 sequence (whole entry): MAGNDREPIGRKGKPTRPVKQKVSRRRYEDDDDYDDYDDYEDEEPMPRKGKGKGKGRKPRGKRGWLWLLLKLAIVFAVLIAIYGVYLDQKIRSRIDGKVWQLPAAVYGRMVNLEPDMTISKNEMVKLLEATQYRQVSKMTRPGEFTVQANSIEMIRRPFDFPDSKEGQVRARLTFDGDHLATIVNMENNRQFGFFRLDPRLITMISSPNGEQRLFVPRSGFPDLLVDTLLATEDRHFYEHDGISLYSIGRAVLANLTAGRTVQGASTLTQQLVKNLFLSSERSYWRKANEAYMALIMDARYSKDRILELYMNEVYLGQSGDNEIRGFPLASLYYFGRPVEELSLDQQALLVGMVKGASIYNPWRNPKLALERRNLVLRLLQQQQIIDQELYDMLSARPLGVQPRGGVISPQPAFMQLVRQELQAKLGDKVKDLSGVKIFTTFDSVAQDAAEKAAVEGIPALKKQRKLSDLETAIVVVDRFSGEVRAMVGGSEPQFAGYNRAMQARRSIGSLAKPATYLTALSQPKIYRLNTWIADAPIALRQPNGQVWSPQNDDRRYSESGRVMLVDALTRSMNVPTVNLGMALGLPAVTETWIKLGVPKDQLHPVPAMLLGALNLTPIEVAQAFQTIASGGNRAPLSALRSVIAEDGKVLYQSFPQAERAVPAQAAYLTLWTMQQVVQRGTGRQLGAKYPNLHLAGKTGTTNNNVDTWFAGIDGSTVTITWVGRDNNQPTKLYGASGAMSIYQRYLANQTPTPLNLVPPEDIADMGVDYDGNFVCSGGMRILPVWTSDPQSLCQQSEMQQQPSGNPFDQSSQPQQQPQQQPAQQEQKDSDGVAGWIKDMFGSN

MIC50 (Escherichia coli [1]) [µg/mL] | MIC90 (Escherichia coli [1]) [µg/mL] | MIC50 (Pseudomonas aeruginosa [2]) [µg/mL] | MIC90 (Pseudomonas aeruginosa [2]) [µg/mL] | inhibition [3] | IC50 [4] [nM] | MIC (Escherichia coli [5]) [µg/mL] | inhibition (Escherichia coli [6]) | MIC (Pseudomonas aeruginosa [7]) [µg/mL] | inhibition [8] | SMILES
32 (≈ 81.8 µM) | > 32 | 8 (≈ 20.4 µM) | 16 (≈ 40.9 µM) | – | – | – | – | – | – | O=C(NNC(=O)[C@@H]1CC[C@@H]2CN1C(=O)N2OS(=O)(=O)O)[C@@H]1CCCNC1 [ZIDEBACTAM]
– | – | – | – | inactive | 25 | 4 | inactive | > 32 | inactive | O=C1N2CC=C(c3cnco3)C(C2)N1OS(=O)(=O)[O-].[Na+] (stereo unspecified)
– | – | – | – | – | 17 | – | – | > 32 | – | O=C1N2CC=C(c3cnoc3)C(C2)N1OS(=O)(=O)[O-].[Na+] (stereo unspecified)
32 | > 32 | > 32 | > 32 | – | 590 | 16 to 32 | – | > 32 | – | NC(=O)[C@@H]1CC[C@@H]2CN1C(=O)N2OS(=O)(=O)[O-].[Na+] [AVIBACTAM SODIUM]
– | – | – | – | inactive | 570 | 16 | inactive | > 32 | inactive | O=C1N2CC=CC(C2)N1OS(=O)(=O)[O-].[Na+] (stereo unspecified)
– | – | – | – | – | – | – | – | > 32 | – | O=C1N2CC=C(c3ncco3)C(C2)N1OS(=O)(=O)[O-].[Na+] (stereo unspecified)

SMILES | MIC50 (Escherichia coli [1]) [µg/mL] | MIC90 (Escherichia coli [1]) [µg/mL] | MIC50 (Pseudomonas aeruginosa [2]) [µg/mL] | MIC90 (Pseudomonas aeruginosa [2]) [µg/mL] | inhibition [3] | IC50 [4] [nM] | MIC (Escherichia coli [5]) [µg/mL] | inhibition (Escherichia coli [6]) | MIC (Pseudomonas aeruginosa [7]) [µg/mL] | inhibition [8]
C[C@@H](O)[C@H]1C(=O)N2C(C(=O)O)=C(S[C@@H]3CN[C@H](C(=O)N(C)C)C3)[C@H](C)[C@H]12 [MEROPENEM] | 0.5 (≈ 1.3 µM) | > 32 | 8 (≈ 20.9 µM) | > 32 | – | – | 128 (≈ 334 µM) | – | – | –
